Measurements taken from ChEMBL document CHEMBL1146123, “Kinesin spindle protein (KSP) inhibitors. Part 2: the design, synthesis, and characterization of 2,4-diaryl-2,5-dihydropyrrole inhibitors of the mitotic kinesin KSP” (Bioorg Med Chem Lett, 2006).

Assays:
[1] = target: T1, Kinesin-like protein KIF11 (Homo sapiens, UniProt P52732); assay: Inhibition of KSP
T1 sequence (P52732 whole entry): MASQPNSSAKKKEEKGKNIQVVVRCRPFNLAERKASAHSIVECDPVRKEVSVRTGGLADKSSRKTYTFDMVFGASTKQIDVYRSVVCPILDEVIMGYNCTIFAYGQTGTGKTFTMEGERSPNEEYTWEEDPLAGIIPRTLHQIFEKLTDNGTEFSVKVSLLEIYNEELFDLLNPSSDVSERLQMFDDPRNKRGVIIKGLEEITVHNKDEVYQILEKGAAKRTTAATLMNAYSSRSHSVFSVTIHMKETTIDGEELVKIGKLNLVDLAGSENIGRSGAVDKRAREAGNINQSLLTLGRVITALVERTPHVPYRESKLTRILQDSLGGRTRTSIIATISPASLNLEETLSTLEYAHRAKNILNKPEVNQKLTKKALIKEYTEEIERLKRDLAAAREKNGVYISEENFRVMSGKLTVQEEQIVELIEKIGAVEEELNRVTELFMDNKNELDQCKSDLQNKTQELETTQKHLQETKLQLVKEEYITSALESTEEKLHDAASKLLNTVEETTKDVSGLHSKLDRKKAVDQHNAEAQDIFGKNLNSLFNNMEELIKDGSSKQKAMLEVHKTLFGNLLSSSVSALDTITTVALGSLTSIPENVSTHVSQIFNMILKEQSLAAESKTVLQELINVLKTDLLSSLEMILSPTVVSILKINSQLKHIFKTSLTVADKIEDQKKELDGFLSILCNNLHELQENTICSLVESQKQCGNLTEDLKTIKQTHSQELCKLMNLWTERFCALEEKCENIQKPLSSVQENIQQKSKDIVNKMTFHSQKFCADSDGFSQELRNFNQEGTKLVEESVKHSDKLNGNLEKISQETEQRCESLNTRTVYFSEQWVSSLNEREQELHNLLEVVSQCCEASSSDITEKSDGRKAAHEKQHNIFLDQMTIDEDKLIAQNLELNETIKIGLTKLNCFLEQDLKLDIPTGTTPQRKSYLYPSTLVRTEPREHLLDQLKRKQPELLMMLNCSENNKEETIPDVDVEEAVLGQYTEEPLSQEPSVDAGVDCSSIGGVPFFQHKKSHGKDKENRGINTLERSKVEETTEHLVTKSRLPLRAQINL

[2] = system: A2780; assay: Mitotic arrest in A2780 cells; type: functional, cell-based; conditions: Homo sapiens
Method in brief: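 Mitosis-specific nucleolin phosphorylation read-out. Total nucleolin is captured on streptavidin paramagnetic beads carrying biotinylated anti-nucleolin antibody 4E2, and detected by electrochemiluminescence of a Tris-bipyridyl label. Cells were treated for 16 h with a 7-point, half-log dilution series. EC50 is the average of at least two independent determinations.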

[3] = Volume distribution in rat at 1 mg/kg, iv; type: ADME, organism-based; set-up: dose 1 mg/kg, route intravenous; conditions: in vivo, read-out: Vdss
Method in brief: (§1)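 Single intravenous dose; rats at 1.0 mg/kg (n = 4), dogs at 0.4 mg/kg (n = 4), monkeys at 0.4 mg/kg (n = 3). Plasma clearance (mL/min/kg), steady-state volume of distribution (Vdss, L/kg) and half-life (h) taken from the plasma concentration profile.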

[4] = Half life in monkey at 0.4 mg/kg, iv; type: ADME, organism-based, Macaca mulatta; set-up: dose 0.4 mg/kg, route intravenous; conditions: rhesus monkey, in vivo; method in brief: as §1
[5] = Plasma clearance in monkey at 0.4 mg/kg, iv; type: ADME, organism-based, Macaca mulatta; set-up: dose 0.4 mg/kg, route intravenous; conditions: rhesus monkey; method in brief: as §1
[6] = Half life in dog at 0.4 mg/kg, iv; type: ADME, organism-based, Canis lupus familiaris; set-up: dose 0.4 mg/kg, route intravenous; conditions: in vivo; method in brief: as §1
[7] = Aqueous solubility at pH 5; type: physicochemical; conditions: aqueous solution
[8] = Plasma clearance in dog at 0.4 mg/kg, iv; type: ADME, organism-based, Canis lupus familiaris; set-up: dose 0.4 mg/kg, route intravenous; method in brief: as §1
[9] = Half life in rat at 1 mg/kg, iv; type: ADME, organism-based; set-up: dose 1 mg/kg, route intravenous; conditions: in vivo; method in brief: as §1
[10] = Volume distribution in dog at 0.4 mg/kg, iv; type: ADME, organism-based, Canis lupus familiaris; set-up: dose 0.4 mg/kg, route intravenous; conditions: in vivo, read-out: Vdss; method in brief: as §1
[11] = Volume distribution in monkey at 0.4 mg/kg, iv; type: ADME, organism-based, Macaca mulatta; set-up: dose 0.4 mg/kg, route intravenous; conditions: rhesus monkey, in vivo, read-out: Vdss; method in brief: as §1
[12] = Plasma clearance in rat at 1 mg/kg, iv; type: ADME, organism-based; set-up: dose 1 mg/kg, route intravenous; method in brief: as §1
[13] = target: Voltage-gated inwardly rectifying potassium channel KCNH2 (Homo sapiens, UniProt Q12809); assay: Inhibitory activity against human hERG receptor expressed in HEK cells
Sequence of Voltage-gated inwardly rectifying potassium channel KCNH2 (Q12809 whole entry): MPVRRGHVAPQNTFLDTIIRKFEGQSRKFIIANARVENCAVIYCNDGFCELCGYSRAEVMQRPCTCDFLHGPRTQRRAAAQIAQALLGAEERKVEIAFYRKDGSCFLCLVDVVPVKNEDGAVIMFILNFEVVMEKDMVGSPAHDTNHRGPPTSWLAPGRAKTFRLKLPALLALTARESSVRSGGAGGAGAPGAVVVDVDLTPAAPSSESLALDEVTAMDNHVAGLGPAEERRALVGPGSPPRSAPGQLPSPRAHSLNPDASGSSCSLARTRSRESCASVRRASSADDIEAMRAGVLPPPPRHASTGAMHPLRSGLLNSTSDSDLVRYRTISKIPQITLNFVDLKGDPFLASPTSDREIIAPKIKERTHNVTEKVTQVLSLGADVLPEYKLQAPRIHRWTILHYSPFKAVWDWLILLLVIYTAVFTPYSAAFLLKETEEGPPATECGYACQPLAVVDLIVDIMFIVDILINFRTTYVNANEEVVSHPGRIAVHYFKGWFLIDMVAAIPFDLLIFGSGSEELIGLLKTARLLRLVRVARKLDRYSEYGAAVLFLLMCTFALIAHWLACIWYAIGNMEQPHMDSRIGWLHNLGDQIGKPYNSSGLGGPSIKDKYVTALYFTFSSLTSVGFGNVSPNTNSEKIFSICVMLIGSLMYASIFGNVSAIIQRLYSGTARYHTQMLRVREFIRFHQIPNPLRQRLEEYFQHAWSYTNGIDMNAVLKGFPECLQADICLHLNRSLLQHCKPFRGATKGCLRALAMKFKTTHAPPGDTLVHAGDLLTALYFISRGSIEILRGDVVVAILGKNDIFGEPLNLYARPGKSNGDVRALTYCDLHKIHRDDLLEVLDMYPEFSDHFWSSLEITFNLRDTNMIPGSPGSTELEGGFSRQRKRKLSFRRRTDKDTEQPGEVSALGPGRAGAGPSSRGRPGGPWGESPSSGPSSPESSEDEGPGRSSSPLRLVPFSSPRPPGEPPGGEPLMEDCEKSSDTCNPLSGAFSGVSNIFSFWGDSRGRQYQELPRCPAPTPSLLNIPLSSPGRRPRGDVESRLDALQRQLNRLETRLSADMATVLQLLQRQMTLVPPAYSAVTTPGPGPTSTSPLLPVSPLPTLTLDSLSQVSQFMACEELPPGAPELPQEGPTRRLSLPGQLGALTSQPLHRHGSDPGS

SMILES | IC50 [1] [nM] | EC50 [2] [nM] | further results
CC(C)(C)[C@H](NC(=O)OCCO)C(=O)N1CC(c2cc(F)ccc2F)=C[C@H]1c1ccccc1 | 7.4 | 13 | –
CC(C)(CN)C(=O)N1CC(c2cc(F)ccc2F)=C[C@H]1c1ccccc1 | 5.2 | 11 | –
CC(C)[C@@H](N)C(=O)N1CC(c2cc(F)ccc2F)=C[C@H]1c1ccccc1 | 3100 | – | –
CC(C)(C)[C@H](N)C(=O)N1CC(c2cc(F)ccc2F)=C[C@H]1c1ccccc1 | 2.7 | 7.1 | –
N[C@H](C(=O)N1CC(c2cc(F)ccc2F)=C[C@H]1c1ccccc1)C1CC1 | – | 8.6 | Vd [3]: 4.4 L/kg; half-life [4]: 4.5 h; clearance [5]: 21 mL/min/kg; half-life [6]: 2.3 h; solubility [7]: > 10000 µg/mL; clearance [8]: 23 mL/min/kg; half-life [9]: 1.4 h; Vd [10]: 3.8 L/kg; Vd [11]: 7.4 L/kg; clearance [12]: 40 mL/min/kg
CN(C(=O)N1CC(c2cc(F)ccc2F)=C[C@H]1c1ccccc1)C1CCNCC1 | – | 6.8 | solubility [7]: > 10000 µg/mL
CC(=O)N1CCC(N(C)C(=O)N2CC(c3cc(F)ccc3F)=C[C@H]2c2ccccc2)CC1 | 50 | 69 | –
CC(C)[C@H](N)C(=O)N1CC(c2cc(F)ccc2F)=C[C@H]1c1ccccc1 | 3.6 | 12 | –
O=C([C@@H](O)C1CC1)N1CC(c2cc(F)ccc2F)=C[C@H]1c1ccccc1 | 11 | 20 | IC50 [13]: 11000 nM
CN(CCCN)C(=O)N1CC(c2cc(F)ccc2F)=C[C@H]1c1ccccc1 | 16 | 44 | –
CN(C)C(=O)N1CC(c2cc(F)ccc2F)=C[C@@H]1c1ccccc1 | > 50000 | – | –
CC(=O)N1CC(c2cc(F)ccc2F)=CC1c1ccccc1 (racemic) | 4000 | – | –
CC(C)(C)C(=O)N1N=C(c2cc(F)ccc2F)CC1c1ccccc1 (racemic) | 113 | – | –
CC(C)(C)C(=O)N1CC(c2cc(F)ccc2F)=CC1c1ccccc1 (racemic) | 85 | – | –
